Measured values reported in ChEMBL document CHEMBL4665761, “Optimizing the Benefit/Risk of Acetyl-CoA Carboxylase Inhibitors through Liver Targeting” (J Med Chem, 2020).

Experiments:
[1] = Cmax in Wistar-Hannover rat plasma at 4 mg/kg, po and measured up to 24 hrs by LC/MS-MS analysis; type: ADME, organism-based; design: route oral, dose 4 mg/kg, time <=24
OATP1B3 = molecular target: T1, OATP1B3 (Homo sapiens, UniProt Q9NPD5); experiment: Substrate activity at human OATP1B3 stably expressed in HEK293 cells assessed as ratio of total to passive cellular uptake at 1 uM incubated for 5 mins by LC/MS-MS analysis; type: ADME, cell-based; settings: HEK293 cells stably expressing human OATP1B3
T1 sequence (Q9NPD5 whole entry): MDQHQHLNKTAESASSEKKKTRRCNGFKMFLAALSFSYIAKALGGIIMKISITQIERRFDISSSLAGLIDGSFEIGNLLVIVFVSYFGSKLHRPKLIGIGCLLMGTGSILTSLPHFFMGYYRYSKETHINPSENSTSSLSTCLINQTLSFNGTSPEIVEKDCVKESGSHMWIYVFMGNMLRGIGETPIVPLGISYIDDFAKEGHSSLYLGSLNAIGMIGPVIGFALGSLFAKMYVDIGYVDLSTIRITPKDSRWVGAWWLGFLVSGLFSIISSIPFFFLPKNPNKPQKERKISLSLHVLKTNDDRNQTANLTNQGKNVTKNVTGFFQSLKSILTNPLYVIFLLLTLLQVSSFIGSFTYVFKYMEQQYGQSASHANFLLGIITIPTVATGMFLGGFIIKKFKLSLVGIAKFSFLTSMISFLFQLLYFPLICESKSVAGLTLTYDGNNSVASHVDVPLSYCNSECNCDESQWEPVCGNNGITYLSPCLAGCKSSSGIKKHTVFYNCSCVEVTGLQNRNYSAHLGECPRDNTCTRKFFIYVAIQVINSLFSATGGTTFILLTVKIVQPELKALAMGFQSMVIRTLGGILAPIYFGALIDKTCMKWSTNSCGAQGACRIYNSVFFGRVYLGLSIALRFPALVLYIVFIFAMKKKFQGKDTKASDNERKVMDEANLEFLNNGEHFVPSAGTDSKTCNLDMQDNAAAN
Procedure, shortened: (§1)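 Transfected versus parental HEK293 cells exposed at 1 µM for 5 min at 37 °C. Ratio is total (transfected) over passive (parental) uptake; >2 denotes substrate.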

OATP1B1 = molecular target: T2, OATP1B1 (Homo sapiens, UniProt Q9Y6L6); experiment: Substrate activity at human OATP1B1 stably expressed in HEK293 cells assessed as ratio of total to passive cellular uptake at 1 uM incubated for 5 mins by LC/MS-MS analysis; type: ADME, cell-based; settings: HEK293 cells stably expressing human OATP1B1; procedure, shortened: as §1
T2 sequence (Q9Y6L6 whole entry): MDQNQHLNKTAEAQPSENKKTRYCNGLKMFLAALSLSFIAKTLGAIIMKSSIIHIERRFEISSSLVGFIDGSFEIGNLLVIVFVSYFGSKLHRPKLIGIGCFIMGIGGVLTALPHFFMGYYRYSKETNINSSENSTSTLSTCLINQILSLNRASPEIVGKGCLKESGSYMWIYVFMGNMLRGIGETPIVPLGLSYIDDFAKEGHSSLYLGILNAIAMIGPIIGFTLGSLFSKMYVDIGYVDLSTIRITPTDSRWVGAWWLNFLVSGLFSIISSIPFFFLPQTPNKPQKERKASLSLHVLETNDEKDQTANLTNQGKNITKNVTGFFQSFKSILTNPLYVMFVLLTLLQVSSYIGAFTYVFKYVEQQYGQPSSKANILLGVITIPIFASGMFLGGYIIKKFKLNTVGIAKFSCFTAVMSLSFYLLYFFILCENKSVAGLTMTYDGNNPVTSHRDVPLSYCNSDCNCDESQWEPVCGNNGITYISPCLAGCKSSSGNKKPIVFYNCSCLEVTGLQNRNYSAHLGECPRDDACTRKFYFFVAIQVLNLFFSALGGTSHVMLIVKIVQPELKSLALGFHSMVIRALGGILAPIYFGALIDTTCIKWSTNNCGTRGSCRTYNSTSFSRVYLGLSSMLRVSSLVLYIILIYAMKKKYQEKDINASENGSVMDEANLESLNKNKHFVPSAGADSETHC

[2] = Inhibition of DNL in Sprague-Dawley rat assessed as reduction in DNL level in lung at 300 mg/kg, po pretreated with 1 hr followed by [14C]-acetate treatment and measured after 1 hr relative to control; type: functional; settings: time 2 hrs
Procedure, shortened: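 Sprague-Dawley rats given single oral doses of 0.03–300 mg/kg in 0.5% methyl cellulose vehicle, n = 16 per dose. Read-out is incorporation of 14C-acetate into lipids in liver, bone marrow and lung, measured at 2 h post-dose relative to vehicle. Data are mean ± SEM. EC50 is reported with a 95% confidence interval.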

Bile salt export pump = Bile salt export pump (Homo sapiens, UniProt O95342); experiment: Inhibition of human BSEP expressed in baculovirus infected Hi5 insect cells in presence of taurocholic acid by LC-MS/MS analysis
Bile salt export pump, sequence (O95342 whole entry): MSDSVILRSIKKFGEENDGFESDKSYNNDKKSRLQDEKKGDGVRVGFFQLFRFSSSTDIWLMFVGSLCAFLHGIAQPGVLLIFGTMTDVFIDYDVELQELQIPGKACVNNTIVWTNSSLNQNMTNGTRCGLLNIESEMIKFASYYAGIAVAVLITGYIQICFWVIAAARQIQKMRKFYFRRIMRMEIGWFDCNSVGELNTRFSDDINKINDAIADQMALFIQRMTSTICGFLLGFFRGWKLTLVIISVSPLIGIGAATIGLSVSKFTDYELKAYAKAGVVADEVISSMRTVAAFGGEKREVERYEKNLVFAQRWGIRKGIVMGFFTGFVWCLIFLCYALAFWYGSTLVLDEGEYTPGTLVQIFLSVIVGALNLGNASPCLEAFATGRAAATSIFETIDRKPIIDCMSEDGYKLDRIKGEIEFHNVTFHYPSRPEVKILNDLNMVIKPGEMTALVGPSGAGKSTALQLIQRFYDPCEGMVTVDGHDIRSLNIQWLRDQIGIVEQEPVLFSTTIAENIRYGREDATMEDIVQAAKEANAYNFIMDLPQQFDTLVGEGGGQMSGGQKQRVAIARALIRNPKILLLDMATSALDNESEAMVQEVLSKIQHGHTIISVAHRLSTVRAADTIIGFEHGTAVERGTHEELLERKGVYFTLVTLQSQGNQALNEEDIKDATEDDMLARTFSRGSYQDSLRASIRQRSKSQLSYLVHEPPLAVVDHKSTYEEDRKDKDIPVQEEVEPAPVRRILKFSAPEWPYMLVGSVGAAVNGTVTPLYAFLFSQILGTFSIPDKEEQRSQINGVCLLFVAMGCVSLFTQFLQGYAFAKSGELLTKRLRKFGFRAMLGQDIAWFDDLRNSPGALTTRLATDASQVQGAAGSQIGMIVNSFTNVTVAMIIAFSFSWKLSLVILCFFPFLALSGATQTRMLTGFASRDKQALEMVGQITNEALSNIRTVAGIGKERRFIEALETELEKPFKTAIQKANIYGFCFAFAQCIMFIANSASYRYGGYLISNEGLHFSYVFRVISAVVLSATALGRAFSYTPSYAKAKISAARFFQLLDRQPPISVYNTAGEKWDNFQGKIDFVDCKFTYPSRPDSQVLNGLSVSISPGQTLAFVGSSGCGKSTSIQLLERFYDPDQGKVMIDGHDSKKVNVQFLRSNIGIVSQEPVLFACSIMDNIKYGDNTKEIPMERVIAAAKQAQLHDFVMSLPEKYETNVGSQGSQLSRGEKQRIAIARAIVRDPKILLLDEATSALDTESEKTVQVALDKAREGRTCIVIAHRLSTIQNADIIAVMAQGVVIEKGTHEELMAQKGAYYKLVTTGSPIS

TK6 = experiment: Genotoxicity in human TK6 cells by micronucleus test; type: toxicity, cell-based
Procedure, shortened: (§2)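 In vitro micronucleus assay in Chinese hamster ovary or TK6 cells, run with and without metabolic activation by aroclor-induced rat liver S9 fraction plus NADPH.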

CHO = experiment: Genotoxicity in CHO cells by micronucleus test; type: toxicity, cell-based, Cricetulus griseus; settings: chinese hamster; procedure, shortened: as §2
[3] = Genotoxicity in Salmonella typhimurium TA100 by Ames test; type: toxicity; settings: salmonella enterica subsp. enterica serovar typhimurium
Procedure, shortened: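 Ames test in Salmonella strains TA98, TA100, TA1535 and TA1537, run with and without aroclor-induced rat liver S9 plus NADPH.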

[4] = molecular target: Organic anion transporter 3 (Homo sapiens, UniProt Q8TCC7); experiment: Inhibition of human SLC22A8 expressed in HEK293 cells in presence of para-aminohippuric acid/metformin; type: cell-based
Organic anion transporter 3, sequence (Q8TCC7 whole entry): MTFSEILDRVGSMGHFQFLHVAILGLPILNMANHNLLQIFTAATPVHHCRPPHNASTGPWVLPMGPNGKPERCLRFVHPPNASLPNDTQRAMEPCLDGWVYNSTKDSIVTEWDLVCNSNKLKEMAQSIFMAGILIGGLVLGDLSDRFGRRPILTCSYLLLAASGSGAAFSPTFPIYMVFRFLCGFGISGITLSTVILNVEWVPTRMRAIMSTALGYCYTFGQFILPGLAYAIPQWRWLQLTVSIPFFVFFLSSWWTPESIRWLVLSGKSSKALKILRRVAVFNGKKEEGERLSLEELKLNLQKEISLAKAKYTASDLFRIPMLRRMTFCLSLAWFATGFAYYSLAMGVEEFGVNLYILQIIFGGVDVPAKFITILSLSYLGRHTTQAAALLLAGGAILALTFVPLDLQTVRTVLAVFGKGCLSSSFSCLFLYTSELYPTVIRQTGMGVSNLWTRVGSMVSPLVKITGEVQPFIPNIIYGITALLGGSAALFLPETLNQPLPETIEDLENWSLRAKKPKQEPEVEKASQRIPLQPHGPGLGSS

[5] = molecular target: Solute carrier organic anion transporter family member 1B3 (Homo sapiens, UniProt Q9NPD5); experiment: Inhibition of human OATP1B3 expressed in HEK293 cells n presence of rosuvastatin; type: cell-based
[6] = molecular target: UDP-glucuronosyltransferase 2B15 (Homo sapiens, UniProt P54855); experiment: Inhibition of UGT2B15 in human liver microsomes in presence of UDPGA by LC-MS/MS analysis; type: ADME
UDP-glucuronosyltransferase 2B15, sequence (P54855 whole entry): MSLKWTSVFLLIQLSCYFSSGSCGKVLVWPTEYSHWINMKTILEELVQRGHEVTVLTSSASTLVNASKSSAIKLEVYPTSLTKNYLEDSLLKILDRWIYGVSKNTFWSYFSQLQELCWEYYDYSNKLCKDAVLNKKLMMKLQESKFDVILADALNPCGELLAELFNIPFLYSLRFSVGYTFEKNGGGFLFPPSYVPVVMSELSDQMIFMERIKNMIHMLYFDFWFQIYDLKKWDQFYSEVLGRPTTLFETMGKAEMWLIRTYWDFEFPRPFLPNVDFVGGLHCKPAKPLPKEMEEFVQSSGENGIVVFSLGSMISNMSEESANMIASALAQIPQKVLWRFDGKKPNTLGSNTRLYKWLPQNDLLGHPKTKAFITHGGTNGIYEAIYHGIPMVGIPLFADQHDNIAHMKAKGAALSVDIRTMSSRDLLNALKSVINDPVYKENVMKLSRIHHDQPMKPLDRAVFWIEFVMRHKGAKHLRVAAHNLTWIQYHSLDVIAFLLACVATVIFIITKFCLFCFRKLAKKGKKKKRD

[7] = molecular target: UDP-glucuronosyltransferase 1A6 (Homo sapiens, UniProt P19224); experiment: Inhibition of UGT1A6 in human liver microsomes incubated for 90 mins in presence of UDPGA by LC-MS/MS analysis; type: ADME
UDP-glucuronosyltransferase 1A6, sequence (P19224 whole entry): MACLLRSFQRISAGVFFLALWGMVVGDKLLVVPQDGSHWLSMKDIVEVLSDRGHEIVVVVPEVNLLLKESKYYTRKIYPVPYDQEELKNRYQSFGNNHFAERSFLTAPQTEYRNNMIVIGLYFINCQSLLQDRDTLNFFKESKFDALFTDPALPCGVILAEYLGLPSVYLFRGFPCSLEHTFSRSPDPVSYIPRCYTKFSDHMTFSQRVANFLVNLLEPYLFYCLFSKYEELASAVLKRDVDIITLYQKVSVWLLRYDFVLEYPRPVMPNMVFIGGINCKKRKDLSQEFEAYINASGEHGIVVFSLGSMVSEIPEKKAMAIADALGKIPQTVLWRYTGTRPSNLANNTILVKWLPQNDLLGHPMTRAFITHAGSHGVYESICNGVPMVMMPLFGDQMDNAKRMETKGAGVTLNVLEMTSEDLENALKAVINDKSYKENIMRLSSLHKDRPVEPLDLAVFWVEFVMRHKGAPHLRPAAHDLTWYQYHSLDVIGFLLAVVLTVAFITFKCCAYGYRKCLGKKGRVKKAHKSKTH

[8] = Induction of CYP3A4 mRNA expression in human hepatocytes at 0.5 to 200 uM; type: ADME, cell-based, Hepatocyte; settings: dose 0.5-200 µM
Procedure, shortened: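 Individual human hepatocyte lots treated at 0.5–200 µM. Read-out is messenger RNA levels of CYP1A2 and CYP3A4.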

[9] = Fraction unbound in human plasma by equilibrium dialysis method; type: ADME, cell-free
[10] = Clearance in cynomolgus monkey plasma at 1 mg/kg, iv and measured up to 72 hrs by LC/MS-MS analysis; type: ADME, organism-based, Macaca fascicularis
Procedure, shortened: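 Cynomolgus monkeys dosed 1 mg/kg IV as the tris salt in 2% N-methylpyrrolidone/98% sulfobutylether-β-cyclodextrin (12.5%) in 50 mM TRIS, pH 8.0, or PO as the tris salt. Plasma was analysed by LC-MS/MS, n = 2. CL = IV dose/AUC; Vss = dose/(AUC × elimination rate constant); Cmax taken from observed data.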

[11] = Fraction unbound in monkey plasma by equilibrium dialysis method; type: ADME, cell-free, Macaca mulatta; settings: rhesus monkey
Procedure, shortened: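 Fraction unbound in plasma and liver tissue was determined by equilibrium dialysis.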

Row | Cmax [1] [ng/mL] | uptake ratio at 5 min, 1 µM (OATP1B3) | uptake ratio at 5 min, 1 µM (OATP1B1) | IC50 [4] [µM] | IC50 [5] [µM] | IC50 [6] [µM] | IC50 [7] [µM] | Activity [8] | fraction unbound [9] | clearance [10] [mL/min/kg] | fraction unbound [11] | Structure (SMILES) | inhibition in vivo at 300 mg/kg [2] [%] | IC50 (Bile salt export pump) [µM] | Activity (TK6) | Activity (CHO) | Activity [3]
1 | 53.9 | 3.3 | 5 |  |  |  |  |  |  |  |  | COc1cc(C(=O)N2CCC3(CC2)CC(=O)c2nn(C(C)(C)C)cc2O3)cc(-c2ccc(C(=O)O)cc2)n1 |  |  |  |  | 
2 |  |  |  | > 30 | 137 | > 20 | > 20 | Not Active | 0.006 | 1.3 | 0.00956 | COc1cc(C(=O)N2CCC3(CC2)CC(=O)c2c(cnn2C(C)C)C3)cc(-c2ccc(C(=O)O)cc2)n1 [CLESACOSTAT] | 29 | 94 | Non-Toxic | Non-Toxic | Non-Toxic
